From publication PMC12800297 (Communications Chemistry, 2025)
“Also recorded” adds a separate entry of the source. Blank lines part the entries; values can stand above or below the compound they belong to.

Assays:
[1] = system: A2AR (thermostabilized A2AR-BRIL); test: MIDAS equilibrium dialysis with LC-MS metabolite screen; format: binding, human; conditions: p < 0.05, Supplementary Fig. 2a
A2AR-ΔCTD = A2AR-ΔCTD (Homo sapiens, UniProt P29274, N154A); test: Competition fluorescence polarization; format: binding
Sequence of A2AR-ΔCTD (P29274 8-316 N154A): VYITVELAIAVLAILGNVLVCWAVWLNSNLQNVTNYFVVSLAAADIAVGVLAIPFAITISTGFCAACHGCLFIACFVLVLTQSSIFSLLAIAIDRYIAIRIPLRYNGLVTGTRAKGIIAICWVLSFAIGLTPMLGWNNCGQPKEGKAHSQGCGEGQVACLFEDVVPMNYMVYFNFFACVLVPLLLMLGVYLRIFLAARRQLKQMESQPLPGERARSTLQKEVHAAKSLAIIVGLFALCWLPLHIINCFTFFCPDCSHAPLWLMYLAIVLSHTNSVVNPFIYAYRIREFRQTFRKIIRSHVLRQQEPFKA
How it was run: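 Receptor was preincubated with metabolite for 10 min, then mixed with fluorescent NECA (10 nM final) for 10 min at room temperature with gentle shaking. Fluorescence polarization was read.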

A2AR [2] = target: T1, A2AR (Homo sapiens, UniProt P29274, N154A); test: GTP hydrolysis assay; format: biochemical; conditions: for Inhibition screen: metabolites at 100 μM, with adenosine, replicates, 100 µM
T1 sequence (P29274 8-316 N154A): as above

A2AR [3] = target: T1, A2AR; test: GTP hydrolysis assay; format: biochemical; conditions: for agonist efficacy: GTP hydrolysis assay; for fold decrease/reduction in potency compared to adenosine: GTP hydrolysis assay EC50 values; for Activation screen: metabolites at 10 μM, replicates
[4] = system: HEK293 cells stably expressing A2AR; test: HTRF cAMP detection assay, agonist activation; format: cell-based, human
A2AR [5] = target: T1, A2AR; test: Differential scanning fluorimetry; format: binding; conditions: dose-response DSF
[6] = system: HEK293 cells stably expressing A2AR; test: HTRF cAMP detection assay, inhibition of adenosine-induced cAMP production; format: cell-based, human; conditions: for inhibition of adenosine-induced cAMP production: concentration-dependent assay
A2AR H75A = A2AR H75A (Homo sapiens, UniProt P29274, H75A/N154A); test: GTP hydrolysis inhibition comparison, A2AR mutant; format: biochemical; conditions: 20 µM PGD2, Supplementary Fig. 10
Sequence of A2AR H75A (P29274 8-316 H75A/N154A): as the sequence (P29274 8-316 N154A) above, with H68A counted along it

A2AR Q163E/H75A = A2AR Q163E/H75A (Homo sapiens, UniProt P29274, H75A/N154A/Q163E); test: GTP hydrolysis inhibition comparison, A2AR mutant; format: biochemical; conditions: 20 µM PGD2, Supplementary Fig. 10
Sequence of A2AR Q163E/H75A (P29274 8-316 H75A/N154A/Q163E): as the sequence (P29274 8-316 N154A) above, with H68A, Q156E counted along it

A2AR K233A = A2AR K233A (Homo sapiens, UniProt P29274, K233A/N154A); test: GTP hydrolysis inhibition comparison, A2AR mutant; format: biochemical; conditions: 20 µM PGD2, Supplementary Fig. 10
Sequence of A2AR K233A (P29274 8-316 N154A/K233A): as the sequence (P29274 8-316 N154A) above, with K226A counted along it

A2AR V84 to alanine = conditions: V84 mutated to alanine; cited from earlier work
A2AR H278 to alanine = conditions: H278 mutated to alanine; cited from earlier work

Inhibition screen (A2AR [2]): no effect
SMILES: CCCCC[C@H](O)/C=C/[C@@H]1[C@H]2C/C(=C/CCCC(=O)O)O[C@H]2C[C@H]1O [PGI2]
MIDAS enrichment, statistical significance [1]: significantly enriched
effect on affinity of fluorescently labeled NECA to A2AR (A2AR-ΔCTD; 500 µM prostaglandin): none of the three prostaglandins – PGI2, PGE2, and PGD2 were able to displace a fluorescently-labeled orthosteric ligand

effect on affinity of fluorescently labeled NECA to A2AR (A2AR-ΔCTD; 100 µM SAH or DA): reduced the affinity of NECA
EC50 (A2AR [3]): 5 µM
agonist efficacy (A2AR [3]): full agonists
fold decrease/reduction in potency compared to adenosine (A2AR [3]): > 250 fold
SMILES: Nc1ncnc2c1ncn2[C@@H]1O[C@H](CSCC[C@H](N)C(=O)O)[C@@H](O)[C@H]1O [SAH, S-adenosyl-L-homocysteine]
MIDAS enrichment, statistical significance [1]: did not meet the statistical significance threshold
Activation screen (A2AR [3]): activated A2AR; also recorded: sub-maximal activation
EC50 ([4]; Homo sapiens, HEK293): ~5 µM

effect on affinity of fluorescently labeled NECA to A2AR (A2AR-ΔCTD; 100 µM SAH or DA): reduced the affinity of NECA
EC50 (A2AR [3]): 15 µM
agonist efficacy (A2AR [3]): full agonists
fold decrease/reduction in potency compared to adenosine (A2AR [3]): > 800 fold
SMILES: Nc1ncnc2c1ncn2[C@H]1C[C@H](O)[C@@H](CO)O1 [DA, 2’-deoxyadenosine]
MIDAS enrichment, statistical significance [1]: did not meet the statistical significance threshold
Activation screen (A2AR [3]): activated A2AR; also recorded: sub-maximal activation
A2AR activation in HEK293 cells ([4]; cell-based cAMP detection assay, Supplementary Fig. 12c): required millimolar concentrations for activation

SMILES: Nc1ncnc2[nH]cnc12 [Adenine]
MIDAS enrichment, statistical significance [1]: significantly enriched

IC50 (A2AR [2]; IC50, dose-response assay, Supplementary Fig. 5a): 180 µM
Inhibition screen (A2AR [2]): completely inhibiting A2AR activity
change of PGD2-mediated inhibition by mutation (A2AR H75A): comparatively no effect
change of PGD2-mediated inhibition by mutation (A2AR Q163E/H75A): minor reduction of inhibition
change of PGD2-mediated inhibition by mutation (A2AR K233A): no change
SMILES: CCCCC[C@H](O)/C=C/[C@H]1C(=O)C[C@H](O)[C@@H]1C/C=C\CCCC(=O)O [PGD2, prostaglandin D2]
MIDAS enrichment, statistical significance [1]: significantly enriched
effect on melting temperature (Tm) of A2AR (A2AR [5]): concentration-dependent increase in the melting temperature (Tm)
effect on affinity of fluorescently labeled NECA to A2AR (A2AR-ΔCTD; 500 µM prostaglandin): none of the three prostaglandins – PGI2, PGE2, and PGD2 were able to displace a fluorescently-labeled orthosteric ligand
inhibition of A2AR in competition activity assay (A2AR [2]; 500 μM PGD2, saturating adenosine up to 100 µM): sustained inhibition; also recorded: near-complete inhibition
fold increase in the IC50 in cell-based assay relative to protein-based assay ([6]; HTRF cAMP vs GTP hydrolysis): approximately 8 fold
inhibition of adenosine-induced cAMP production [6]: near-complete inhibition

SMILES: CCNC(=O)[C@H]1O[C@@H](n2cnc3c(N)nc(NCCc4ccc(CCC(=O)O)cc4)nc32)[C@H](O)[C@@H]1O [CGS21680]
reduction in binding (A2AR V84 to alanine): > 98%
reduction in binding (A2AR H278 to alanine): > 98%

Inhibition screen (A2AR [2]): no effect
SMILES: CCCCC[C@H](O)/C=C/[C@H]1[C@H](O)CC(=O)[C@@H]1C/C=C\CCCC(=O)O [PGE2]
MIDAS enrichment, statistical significance [1]: significantly enriched
effect on affinity of fluorescently labeled NECA to A2AR (A2AR-ΔCTD; 500 µM prostaglandin): none of the three prostaglandins – PGI2, PGE2, and PGD2 were able to displace a fluorescently-labeled orthosteric ligand
inhibition of adenosine-induced cAMP production [6]: no significant effect

SMILES: CN(C)c1ncnc2nc[nH]c12 [DMAP, dimethylaminopurine]
MIDAS enrichment, statistical significance [1]: significantly enriched
